A value given as a limit tells only on which side of the number the result lay.

In the first assay the target is T1, Polyunsaturated fatty acid 5-lipoxygenase (Homo sapiens) (UniProt P09917).
T1 sequence (whole entry): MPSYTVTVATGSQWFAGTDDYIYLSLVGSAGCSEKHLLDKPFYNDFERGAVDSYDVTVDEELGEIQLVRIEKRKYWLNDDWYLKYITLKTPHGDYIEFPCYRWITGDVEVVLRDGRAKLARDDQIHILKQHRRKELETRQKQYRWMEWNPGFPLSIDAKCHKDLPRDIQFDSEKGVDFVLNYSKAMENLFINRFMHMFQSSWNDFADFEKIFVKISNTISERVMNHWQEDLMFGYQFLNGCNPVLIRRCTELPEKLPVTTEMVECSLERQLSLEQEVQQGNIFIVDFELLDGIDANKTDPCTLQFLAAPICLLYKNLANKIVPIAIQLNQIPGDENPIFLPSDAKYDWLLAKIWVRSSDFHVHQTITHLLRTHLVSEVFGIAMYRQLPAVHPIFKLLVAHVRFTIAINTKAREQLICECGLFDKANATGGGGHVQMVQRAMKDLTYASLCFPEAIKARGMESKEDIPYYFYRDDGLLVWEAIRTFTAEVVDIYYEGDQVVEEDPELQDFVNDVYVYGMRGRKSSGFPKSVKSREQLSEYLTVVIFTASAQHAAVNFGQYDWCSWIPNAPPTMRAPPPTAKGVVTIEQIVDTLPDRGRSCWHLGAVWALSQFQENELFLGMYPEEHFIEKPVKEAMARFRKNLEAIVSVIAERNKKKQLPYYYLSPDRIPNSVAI
The assay can be described thus: Inhibition of recombinant human 5-Lipoxygenase expressed in Escherichia coli lysate assessed as residual activity at 10 uM after 10 mins by HPLC analysis. Summed up: (§1)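 Human 5-LO expressed at 30 °C in E. coli MV1190 (pT3-5LO); lysate 40,000 g supernatant in PBS pH 7.4 with 1 mM EDTA. Preincubated with compound 10 min at 4 °C, warmed 30 s at 37 °C. Started with 2 mM CaCl2 plus 20 µM AA, 10 min at 37 °C. Methanol stop, HPLC. Residual % versus 0.3% DMSO vehicle, n = 3–5.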
For the compound `CCOC(=O)C1CCN(C(=O)CCc2cc(-c3ccc(C)cc3)n(-c3ccccc3)n2)CC1`, the Activity was 102%.

Take `CC(C)(C)c1ccc(CN2CCN(C(=O)CCc3cc(-c4ccc(F)cc4)n(-c4ccc(Cl)nn4)n3)CC2)cc1`: the Activity is 55.3%.

Turning to `CCOC(=O)C1CCN(C(=O)CCc2cc(-c3ccc(C(F)(F)F)cc3)n(-c3ccc(Cl)nn3)n2)CC1`, the Activity stood at 72.6%.

Regarding `Cc1ccc(-c2cc(CCC(=O)Oc3ccc(C(C)C)cc3)nn2-c2ccc(Cl)nn2)cc1`, the Activity was 92.7%.

In the case of `Cc1ccc(-c2cc(CCC(=O)Oc3ccc(C(C)C)cc3)nn2-c2ccc3ccccc3n2)cc1`, the Activity is 79.6%.

As to `Cc1ccc(-c2cc(CCC(=O)N3CCN(Cc4ccc(C(C)(C)C)cc4)CC3)nn2-c2ccc3ccccc3n2)cc1`, the Activity was determined as 51.5%.

As to `CCOC(=O)C1CCN(C(=O)CCc2cc(-c3ccc(C)cc3)n(-c3ccc4ccccc4n3)n2)CC1`, the Activity came out at 69.9%.

For `Cc1ccc(-c2cc(CCC(=O)N3CCN(Cc4ccc(C(C)(C)C)cc4)CC3)nn2-c2ccccc2)cc1`, the Activity was found to be 85.6%.

For the compound `Cc1ccc(-c2cc(CCC(=O)Oc3ccc(C(C)C)cc3)nn2-c2ccccc2)cc1`, the Activity was found to be 95.3%.

The next assay has as its target T2, Polyunsaturated fatty acid 5-lipoxygenase (Homo sapiens, UniProt P09917).
T2 sequence (P09917 whole entry): T1 sequence (whole entry)
The assay is described as follows: Inhibition of recombinant human 5-Lipoxygenase expressed in Escherichia coli lysate after 10 mins by HPLC analysis. The method in brief:
as §1
The term IC50 denotes the concentration that gives 50% inhibition. Consider `CCOC(=O)C1CCN(C(=O)CCc2cc(-c3ccc(C)cc3)n(-c3ccccc3)n2)CC1`, for which the IC50 is > 10 µM.

Turning to `CC(C)(C)c1ccc(CN2CCN(C(=O)CCc3cc(-c4ccc(F)cc4)n(-c4ccc(Cl)nn4)n3)CC2)cc1`, the IC50 is > 10 µM.

In the case of `CCOC(=O)C1CCN(C(=O)CCc2cc(-c3ccc(C(F)(F)F)cc3)n(-c3ccc(Cl)nn3)n2)CC1`, the IC50 is > 10 µM.

For `Cc1ccc(-c2cc(CCC(=O)Oc3ccc(C(C)C)cc3)nn2-c2ccc(Cl)nn2)cc1`, the IC50 is > 10 µM.

On to `Cc1ccc(-c2cc(CCC(=O)Oc3ccc(C(C)C)cc3)nn2-c2ccc3ccccc3n2)cc1`, for which the IC50 is > 10 µM.

Regarding `Cc1ccc(-c2cc(CCC(=O)N3CCN(Cc4ccc(C(C)(C)C)cc4)CC3)nn2-c2ccc3ccccc3n2)cc1`, the IC50 is > 10 µM.

On to `CCOC(=O)C1CCN(C(=O)CCc2cc(-c3ccc(C)cc3)n(-c3ccc4ccccc4n3)n2)CC1`, for which the IC50 is > 10 µM.

`Cc1ccc(-c2cc(CCC(=O)N3CCN(Cc4ccc(C(C)(C)C)cc4)CC3)nn2-c2ccccc2)cc1`: the IC50 was > 10 µM.

As to `Cc1ccc(-c2cc(CCC(=O)Oc3ccc(C(C)C)cc3)nn2-c2ccccc2)cc1`, the IC50 was > 10 µM.

The target of another assay is T3, Prostaglandin G/H synthase 2 (Homo sapiens) (UniProt P35354).
T3 sequence (whole entry): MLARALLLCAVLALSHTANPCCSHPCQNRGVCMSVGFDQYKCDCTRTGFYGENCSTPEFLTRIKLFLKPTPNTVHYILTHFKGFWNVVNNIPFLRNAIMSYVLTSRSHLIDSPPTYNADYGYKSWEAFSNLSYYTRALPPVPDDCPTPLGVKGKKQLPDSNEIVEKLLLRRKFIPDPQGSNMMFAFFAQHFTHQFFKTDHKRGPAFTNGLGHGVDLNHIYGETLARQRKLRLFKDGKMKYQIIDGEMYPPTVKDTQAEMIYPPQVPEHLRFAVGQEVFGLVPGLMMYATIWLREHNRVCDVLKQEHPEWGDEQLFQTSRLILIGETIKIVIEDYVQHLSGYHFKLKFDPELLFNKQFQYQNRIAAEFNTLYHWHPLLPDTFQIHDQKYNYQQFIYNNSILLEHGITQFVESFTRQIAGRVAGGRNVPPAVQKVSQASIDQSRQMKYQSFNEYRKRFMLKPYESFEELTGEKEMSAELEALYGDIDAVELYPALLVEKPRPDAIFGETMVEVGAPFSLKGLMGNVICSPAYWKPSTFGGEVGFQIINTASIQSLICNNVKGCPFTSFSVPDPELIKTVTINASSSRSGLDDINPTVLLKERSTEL
The assay is described as follows: Inhibition of COX2-mediated 6-keto PGF1alpha production in IL1-beta stimulated human A549 cells assessed as residual activity at 10 uM after 10 mins by EIA. The class given is cell-based. The method in brief: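 A549 cells stimulated with IL-1β (1 ng/ml) 72 h in DMEM with 2% FCS, trypsinized and washed. 10^6 cells/mL PBS with 1 mM CaCl2 preincubated with compound 10 min at 37 °C. 3 µM AA added for 15 min at 37 °C, stopped on ice. 6-keto PGF1α in supernatant measured by EIA.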
As for `CCOC(=O)C1CCN(C(=O)CCc2cc(-c3ccc(C)cc3)n(-c3ccccc3)n2)CC1`, the Activity was determined as 86.3%.

Turning to `CC(C)(C)c1ccc(CN2CCN(C(=O)CCc3cc(-c4ccc(F)cc4)n(-c4ccc(Cl)nn4)n3)CC2)cc1`, the Activity was found to be 84.2%.

Regarding `CCOC(=O)C1CCN(C(=O)CCc2cc(-c3ccc(C(F)(F)F)cc3)n(-c3ccc(Cl)nn3)n2)CC1`, the Activity was determined as 78.6%.

Turning to `Cc1ccc(-c2cc(CCC(=O)Oc3ccc(C(C)C)cc3)nn2-c2ccc(Cl)nn2)cc1`, the Activity was 99.9%.

Consider `Cc1ccc(-c2cc(CCC(=O)Oc3ccc(C(C)C)cc3)nn2-c2ccc3ccccc3n2)cc1`, for which the Activity amounted to 97%.

For `Cc1ccc(-c2cc(CCC(=O)N3CCN(Cc4ccc(C(C)(C)C)cc4)CC3)nn2-c2ccc3ccccc3n2)cc1`, the Activity turned out to be 79%.

Take `CCOC(=O)C1CCN(C(=O)CCc2cc(-c3ccc(C)cc3)n(-c3ccc4ccccc4n3)n2)CC1`: the Activity was found to be 66.3%.

Consider `Cc1ccc(-c2cc(CCC(=O)N3CCN(Cc4ccc(C(C)(C)C)cc4)CC3)nn2-c2ccccc2)cc1`, for which the Activity worked out at 97%.

Take `Cc1ccc(-c2cc(CCC(=O)Oc3ccc(C(C)C)cc3)nn2-c2ccccc2)cc1`: the Activity came out at 111%.

In a further assay the target is Prostaglandin G/H synthase 1 (Homo sapiens, UniProt P23219). The assay can be described thus: Inhibition of COX1-mediated 12-HHT production in human platelet after 5 mins by HPLC analysis. Summed up: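 Washed human platelets, 10^8/mL in PBS with 1 mM CaCl2, preincubated with compound 4 min at 4 °C then 1 min at 37 °C. 5 µM AA added for 5 min at 37 °C. Methanol/HCl stop, PGB1 added, 12-HHT by HPLC. Residual activity at 10 µM. IC50 by interpolation from 4–5 concentrations.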
Sequence of Prostaglandin G/H synthase 1 (P23219 whole entry): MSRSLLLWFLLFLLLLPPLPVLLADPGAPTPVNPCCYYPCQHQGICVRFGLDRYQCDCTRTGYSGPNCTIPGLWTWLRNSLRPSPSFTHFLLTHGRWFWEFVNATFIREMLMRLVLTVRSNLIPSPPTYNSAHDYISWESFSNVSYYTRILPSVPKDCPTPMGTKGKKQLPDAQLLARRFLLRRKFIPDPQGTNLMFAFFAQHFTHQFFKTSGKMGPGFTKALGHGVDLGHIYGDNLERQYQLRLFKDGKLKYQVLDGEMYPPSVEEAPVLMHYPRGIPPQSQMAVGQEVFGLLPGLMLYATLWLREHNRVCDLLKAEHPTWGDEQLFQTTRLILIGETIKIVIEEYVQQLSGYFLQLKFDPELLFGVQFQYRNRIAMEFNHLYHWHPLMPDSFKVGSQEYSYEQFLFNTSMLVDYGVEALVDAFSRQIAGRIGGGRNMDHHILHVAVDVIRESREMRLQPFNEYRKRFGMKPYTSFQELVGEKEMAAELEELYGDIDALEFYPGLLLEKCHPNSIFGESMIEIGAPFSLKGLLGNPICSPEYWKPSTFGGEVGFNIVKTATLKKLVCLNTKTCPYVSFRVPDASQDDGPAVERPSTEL
On to `CCOC(=O)C1CCN(C(=O)CCc2cc(-c3ccc(C)cc3)n(-c3ccccc3)n2)CC1`, for which the IC50 was > 10 µM.

Consider `CC(C)(C)c1ccc(CN2CCN(C(=O)CCc3cc(-c4ccc(F)cc4)n(-c4ccc(Cl)nn4)n3)CC2)cc1`, for which the IC50 was > 10 µM.

Turning to `CCOC(=O)C1CCN(C(=O)CCc2cc(-c3ccc(C(F)(F)F)cc3)n(-c3ccc(Cl)nn3)n2)CC1`, the IC50 is > 10 µM.

In the case of `Cc1ccc(-c2cc(CCC(=O)Oc3ccc(C(C)C)cc3)nn2-c2ccc(Cl)nn2)cc1`, the IC50 is > 10 µM.

The compound `Cc1ccc(-c2cc(CCC(=O)Oc3ccc(C(C)C)cc3)nn2-c2ccc3ccccc3n2)cc1` came in with an IC50 of 0.014 µM.

For the compound `Cc1ccc(-c2cc(CCC(=O)N3CCN(Cc4ccc(C(C)(C)C)cc4)CC3)nn2-c2ccc3ccccc3n2)cc1`, the concentration for half-maximal inhibition (IC50) is 0.041 µM.

Compound `CCOC(=O)C1CCN(C(=O)CCc2cc(-c3ccc(C)cc3)n(-c3ccc4ccccc4n3)n2)CC1` yielded an IC50 of 0.9 µM.

Compound `Cc1ccc(-c2cc(CCC(=O)N3CCN(Cc4ccc(C(C)(C)C)cc4)CC3)nn2-c2ccccc2)cc1` showed an IC50 of 2.5 µM.

Take `Cc1ccc(-c2cc(CCC(=O)Oc3ccc(C(C)C)cc3)nn2-c2ccccc2)cc1`: the IC50 stood at 0.3 µM.

Values taken from ChEMBL document CHEMBL1828531, “Pyrazol-3-propanoic acid derivatives as novel inhibitors of leukotriene biosynthesis in human neutrophils” (Eur J Med Chem, 2011).
